Assay outcomes from PubChem.
PPC-1+TRAIL kill: kills PPC-1 cancer cells in the presence of TRAIL | PPC-1 cells + TRAIL, ATPLite viability luminescence | cell killing (% activity), % at 4 µM or 5 µM | actives 0.41% (n = 220,000) | AID 1443;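 active = cell killing above 50% in the first pass at 4 µM, then a duplicate retest at 5 µM averaging 50% or more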
FLuc act counter: firefly luciferase counter-screen for stimulation assays; activation factor at 10 µM; ATPlite luciferase biochemical, luminescence, 10 min; 0 = ATP-free wells, 1 = DMSO control; 200,000 tested, under 10 active;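 active = luciferase activation factor, scaled between plate controls, of at least 2 with compound at 10 µM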
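Material: Luciferase/luciferin reagent mix | Doses: Test compounds dosed from 2 mM stocks in 100% DMSO | Timing: 10 min incubation after luciferase reagent addition, room temperature | Measured by: Luminescence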
FLuc inh counter: inhibits firefly luciferase, flagging false hits in luciferase inhibition screens; inhibition, % at 10 µM; ATPLite firefly luciferase biochemical luminescence, 10 min; actives 1.5% (n = 200,000); AID 1006; P08659;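 active = inhibition above about 50% when tested at 10 µM, limit read from the data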
TRAIL sens C8: caspase-8 TRAIL sensitization. NB7+C8 cells + TRAIL, ATPlite viability luminescence. inhibition (viability loss, TRAIL sensitization), % at 10 µM. actives 1% (n = 360,000);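 active = compounds causing at least 50% loss of cell viability in the single-dose screen, relative to plate controls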
Wee1 degr inh: inhibitors of human Wee1 degradation | P30291 | HeLa Luc-Wee1K328M stability, luciferase luminescence; 100% = proteasome inhibitor MG132 effect | reporter increase, % at 5 µM | actives 1.2% (n = 220,000) | AID 1321;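 active = activation above the mean of all tested compounds plus 3 SD, set per screening run, cut at about 8.8% in these data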;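 also: cells exposed to compound for 20 h before luminescence read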
Target sequence (P30291 whole entry K328M): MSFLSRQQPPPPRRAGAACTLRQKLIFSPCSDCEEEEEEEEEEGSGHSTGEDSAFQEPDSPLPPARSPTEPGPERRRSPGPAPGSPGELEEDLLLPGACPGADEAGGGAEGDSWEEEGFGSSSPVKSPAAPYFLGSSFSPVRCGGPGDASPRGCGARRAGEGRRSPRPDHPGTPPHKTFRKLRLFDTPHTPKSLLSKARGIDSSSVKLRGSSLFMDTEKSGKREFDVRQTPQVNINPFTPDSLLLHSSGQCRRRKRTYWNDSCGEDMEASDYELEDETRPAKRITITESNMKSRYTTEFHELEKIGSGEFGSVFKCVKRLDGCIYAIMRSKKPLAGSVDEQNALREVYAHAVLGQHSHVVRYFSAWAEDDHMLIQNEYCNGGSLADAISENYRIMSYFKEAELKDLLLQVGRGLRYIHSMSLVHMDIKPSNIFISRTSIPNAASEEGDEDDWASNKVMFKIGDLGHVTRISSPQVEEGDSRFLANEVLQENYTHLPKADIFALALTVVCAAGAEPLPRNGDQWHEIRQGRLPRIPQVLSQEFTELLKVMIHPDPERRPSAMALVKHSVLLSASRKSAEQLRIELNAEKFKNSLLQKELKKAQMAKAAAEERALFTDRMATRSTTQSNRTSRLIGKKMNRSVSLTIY
PKD1 inh: PKD1 (human) kinase inhibition; Q15139; PKD1 kinase fluorescence polarization assay; inhibition, % (no concentration beside the values); actives 0.056% (n = 200,000); in the data active = inhibition above about 50%
Wee1 stab conf: human Wee1 degradation inhibition, confirmation. shares compounds with Wee1 degr inh. HeLa Luc-Wee1K328M degradation, luminescence; vehicle 0%, proteasome-blocked wells 100%. activation, % at 5 µM. actives 4% (n = 1,100). AID 1410; in the data active = activation above about 8.9%
Large screens that a line does not name were inactive (follow-up assays come after a bar, where shown). Hits are enriched below; roughly 2.2% of the tested compounds scored in any of these assays.

CNC(=S)NNC(=O)c1cc(C(C)(C)C)nn1Cc1ccc(F)cc1	none (no result: FLuc act counter, FLuc inh counter, PKD1 inh)
CC(Oc1cccnc1[N+](=O)[O-])C(=O)N1CCc2ccccc21 (stereo not given)	none (no result: PPC-1+TRAIL kill, FLuc act counter, FLuc inh counter, Wee1 degr inh, PKD1 inh)
CCc1ccc(/C=N/NC(=O)c2cc(-c3ccncc3)nc3ccccc23)s1	none
O=C(CSc1nnc(-c2ccncc2)n1CCc1ccccc1)N1CCCC1	Wee1 degr inh 12 (no result: FLuc act counter, FLuc inh counter, TRAIL sens C8, PKD1 inh) | Wee1 stab conf inactive
CCCOc1ccc(/C(O)=C2/C(=O)C(=O)N(CCCn3ccnc3)C2c2cccs2)cc1 (stereo not given)	none
O=C(CCCNC(=O)c1ccc(Cl)cc1)OCc1cccc(Br)c1	none (no result: PPC-1+TRAIL kill, FLuc act counter, FLuc inh counter, Wee1 degr inh, PKD1 inh)
O=C(N/N=C/C(Br)=C\c1ccccc1)c1cccs1	Wee1 degr inh 12 (no result: FLuc act counter, FLuc inh counter, PKD1 inh) | Wee1 stab conf inactive
Cc1ccc(S(=O)(=O)N2CCC(N3CCC(C)CC3)CC2)cc1	none (no result: PPC-1+TRAIL kill, FLuc act counter, FLuc inh counter, Wee1 degr inh, PKD1 inh)
Oc1c(N=NC(=S)Nc2ccccc2F)c2ccccc2n1Cc1ccccc1Cl	none
O=C(Nc1ccccc1Oc1cccnc1)C1CCCN(C/C=C/c2ccccc2)C1 (stereo not given)	none (no result: PPC-1+TRAIL kill, FLuc act counter, FLuc inh counter, Wee1 degr inh, PKD1 inh)
Cc1ccc(S(=O)(=O)N2c3ccccc3OCC2C(C)(C)C)cc1 (stereo not given)	Wee1 degr inh 21 | Wee1 stab conf inactive
CCc1ccc(CNC(=O)C2CCN(S(=O)(=O)N3CCCC3)CC2)cc1	none (no result: PPC-1+TRAIL kill, FLuc act counter, FLuc inh counter, Wee1 degr inh, PKD1 inh)
O=C1NN(c2ccccc2)C(=O)/C1=C/c1cccs1	none (no result: TRAIL sens C8)
CC(=O)c1cccc(NC(=O)c2ccc3c(c2)CCCC3)c1	none (no result: PPC-1+TRAIL kill, FLuc act counter, FLuc inh counter, Wee1 degr inh, PKD1 inh)
c1ccc2c(-c3c[nH]c4ccccc34)c3ccccc3nc2c1	Wee1 degr inh 12 | Wee1 stab conf inactive
CCCc1ccc(C(=O)Cn2nc(C(=O)O)c3ccccc3c2=O)cc1	Wee1 degr inh 11 | Wee1 stab conf inactive
CN(Cc1ccsc1)C(=O)CCc1nnc(CCCc2ccccc2)o1	Wee1 degr inh 11 | Wee1 stab conf inactive
Cc1ccc(/C=C2/C(=O)c3ccc(C(=O)O)cc3C2=O)o1	none
COc1ccc(C(=O)N=c2sc3c(C)ccc(OC)c3n2C)cc1OC	Wee1 degr inh 12 (no result: FLuc act counter, FLuc inh counter, PKD1 inh) | Wee1 stab conf inactive
CC(=O)N(C)c1ccc(N=Nc2c(C)[nH]n(C(N)=S)c2=O)cc1	Wee1 degr inh 17 | Wee1 stab conf inactive
COc1ccc(/C=C/C(=O)NC(=S)N2CCN(c3ccccc3OC)CC2)cc1	Wee1 degr inh 12 (no result: FLuc act counter, FLuc inh counter, PKD1 inh) | Wee1 stab conf inactive
CC(C)C1CC(c2csc(N)n2)CCO1 (stereo not given)	Wee1 degr inh 13 | Wee1 stab conf inactive
Cc1occc1C(=O)N/N=C/C(Br)=C\c1ccccc1	Wee1 degr inh 28 (no result: FLuc act counter, FLuc inh counter, PKD1 inh) | Wee1 stab conf inactive
O=C(NCCCn1ccnc1)/C(=C\c1cccnc1)NC(=O)c1ccccc1F	Wee1 degr inh 21 | Wee1 stab conf inactive
O=C(Nc1ccc(CN2CCS(=O)(=O)CC2)cc1)c1ccc(Cl)cc1	Wee1 degr inh 11 (no result: FLuc act counter, FLuc inh counter, PKD1 inh) | Wee1 stab conf inactive
COc1ccc(OCc2n(CC(=O)OC3CC(C)CCC3C(C)C)c3ccccc3[n+]2C)cc1 (stereo not given)	none (no result: FLuc act counter, FLuc inh counter, PKD1 inh)
O=C(CSc1nnc(-c2ccncc2)o1)N1CCCCCC1	Wee1 degr inh 13 | Wee1 stab conf inactive
CCn1cnc2c1c(=O)n(CC(=O)NCC(C)C)c(=O)n2Cc1ccccc1	none (no result: PPC-1+TRAIL kill, FLuc act counter, FLuc inh counter, Wee1 degr inh, PKD1 inh)
COC(=O)c1cc(NC(=O)CSC2=NCCS2)cc(C(=O)OC)c1	none
COc1ccc(NC(=O)c2ccc(Cl)c(NC(=O)c3ccncc3)c2)cc1	Wee1 degr inh 12 (no result: TRAIL sens C8) | Wee1 stab conf inactive
Cc1cc(C)cc(N(CCC#N)C(=O)COC(=O)c2nc3nc(C)cc(C)n3n2)c1	none (no result: PPC-1+TRAIL kill, FLuc act counter, FLuc inh counter, Wee1 degr inh, PKD1 inh)
O=C(Nc1ccc(Cl)cc1)c1ccc(CN2CCc3ccccc3C2)cc1	none (no result: PPC-1+TRAIL kill, FLuc act counter, FLuc inh counter, Wee1 degr inh, PKD1 inh)
CC(C)C(O)(C#CCN1CCCCC1)c1ccccc1 (stereo not given)	Wee1 degr inh 12 | Wee1 stab conf inactive
O=C1C(=Cc2cccc(Cl)c2)Cc2ccccc21	none (no result: PPC-1+TRAIL kill, FLuc act counter, FLuc inh counter, Wee1 degr inh, PKD1 inh)
Oc1ccc(-c2csc(Nc3ncccn3)n2)c(O)c1	none
CC(C)C(=O)Nc1nnc(SCC(=O)NCc2ccc3c(c2)OCO3)s1	Wee1 degr inh 12 | Wee1 stab conf inactive
CC(=O)c1ccc(N=Nc2ccc(C)cc2)cc1	FLuc inh counter 52, Wee1 degr inh 24 | Wee1 stab conf inactive
COc1ccc2c(COC(=O)CC3Sc4ccccc4NC3=O)cc(=O)oc2c1 (stereo not given)	Wee1 degr inh 11 | Wee1 stab conf inactive
Cc1ccc2nc(C3CCN(CC(=O)Nc4ccc5c(c4)OCCO5)CC3)[nH]c2c1	Wee1 degr inh 12 | Wee1 stab conf inactive
OC(COc1cccc2ccccc12)CN1CCN(c2ccccc2Cl)CC1 (stereo not given)	none (no result: FLuc act counter, FLuc inh counter, PKD1 inh)
COc1ccc(NC(=O)COc2ccc(C(=O)NC3CCCc4ccccc43)cc2OC)cc1 (stereo not given)	Wee1 degr inh 16 | Wee1 stab conf inactive
CC(C)C[C@H](NC(=O)c1[nH]cnc1C(=O)Nc1ccc(CNC(=O)OC(C)(C)C)cc1)C(=O)OCc1ccccc1	none (no result: FLuc act counter, FLuc inh counter, Wee1 degr inh, PKD1 inh)
CC(C)OCCCNC(=O)Nc1cccc2ccccc12	Wee1 degr inh 13 | Wee1 stab conf inactive
COc1ccc(S(=O)(=O)Nc2ccc(C)c(S(=O)(=O)N3CCOCC3)c2)cc1[N+](=O)[O-]	none (no result: PPC-1+TRAIL kill, FLuc act counter, FLuc inh counter, Wee1 degr inh, PKD1 inh)
COc1ccc(C(=O)Nc2cccc(C)c2)cc1	FLuc inh counter 77, Wee1 degr inh 12 | Wee1 stab conf inactive
Cn1nnnc1SCC1=C(C(=O)O)N2C(=O)[C@@H](NC(=O)[C@H](O)c3ccccc3)[C@H]2SC1	none
Fc1ccc(CSc2ccc(-c3ccco3)nn2)cc1	Wee1 degr inh 12 | Wee1 stab conf inactive
CSc1ccccc1C(=O)NC1CCCCCC1	Wee1 degr inh 14 | Wee1 stab conf inactive
CCN1C(=O)C(NC(C)=O)c2cc(Br)ccc21 (stereo not given)	none
Cc1cccc(-n2c(C)cc(C=C3C(=O)c4ccccc4C3=O)c2C)c1	none
CC(=O)OCC(=O)c1ccc2ccn(C(C)=O)c2c1	Wee1 degr inh 14 | Wee1 stab conf inactive
O=[N+]([O-])c1ccc(N/N=C/c2cccc(O)c2O)c(S(=O)(=O)N2CCOCC2)c1	none
Cc1ccc(CN2C(=O)CCC2C(=O)NCc2ccccc2Cl)cc1 (stereo not given)	none
COc1ccc(-c2cc(=NC(CC(C)C)C(=O)O)c3cc(C)ccc3o2)cc1 (stereo not given)	Wee1 degr inh 12 | Wee1 stab conf inactive
O=C(Nc1cccc(Br)c1)c1ccc(OC2CSC2)cc1	FLuc inh counter 58, Wee1 degr inh 14 (no result: TRAIL sens C8) | Wee1 stab conf inactive
Nc1c(N(Cc2ccccc2)C(=O)COc2ccc([N+](=O)[O-])cc2)c(=O)[nH]c(=O)n1Cc1ccccc1	none (no result: PPC-1+TRAIL kill, FLuc act counter, FLuc inh counter, Wee1 degr inh, PKD1 inh)
O=S(=O)(c1ccc(Cl)cc1Cl)n1ccc2cccnc21	Wee1 degr inh 12 | Wee1 stab conf inactive
COc1ccc([N+](=O)[O-])cc1NC(=O)CCN1CCN(CCO)CC1	Wee1 degr inh 19 | Wee1 stab conf inactive
